Test results: ChEMBL document CHEMBL5356992, “New nitazoxanide derivatives: design, synthesis, biological evaluation, and molecular docking studies as antibacterial and antimycobacterial agents” (RSC Med Chem, 2023)
≈ marks a conversion by molar mass, not a printed value.

Assays:
Format in all cases: functional
[1] = test system: Staphylococcus aureus; test: Antibacterial activity against Staphylococcus aureus ATCC 6538 by broth microdilution method
Summary of the method: (§1)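 CLSI broth microdilution on wild-type strains. E. coli ATCC 8739, P. aeruginosa ATCC 27853 and K. pneumoniae ATCC 10031 served as Gram-negatives. S. aureus ATCC 6538 and E. faecalis ATCC 19433 served as Gram-positives. H. pylori ATCC 700392 was tested as the […]. Ciprofloxacin was the reference drug. MIC is given in μM as the mean of three experiments.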

[2] = test system: Escherichia coli; test: Antibacterial activity against Escherichia coli ATCC 8739 by broth microdilution method; summary of the method: as §1
[3] = test system: Klebsiella pneumoniae; test: Antibacterial activity against Klebsiella pneumoniae ATCC 10031 by broth microdilution method; summary of the method: as §1
[4] = test system: Helicobacter pylori; test: Antibacterial activity against Helicobacter pylori ATCC 700392 by broth microdilution method; summary of the method: as §1
[5] = test system: Mycobacterium tuberculosis; test: Antimycobacterial activity against Mycobacterium tuberculosis H37Rv incubated for 7 days by alamar blue assay; conditions: 168 h, time 7 day
Summary of the method: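 Two-fold serial dilutions in 7H9-S, with growth and sterile controls, incubated at 37 °C for 7 days. Alamar Blue then added and incubated overnight. MIC is the lowest concentration preventing the blue-to-pink change. Means of three experiments.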

[6] = test system: Pseudomonas aeruginosa; test: Potency index, ratio of nitazoxanide MIC to test compound MIC for antibacterial activity against Pseudomonas aeruginosa ATCC 27853
[7] = test system: Enterococcus faecalis; test: Potency index, ratio of nitazoxanide MIC to test compound MIC for antibacterial activity against Enterococcus faecalis ATCC 19433
[8] = test system: Pseudomonas aeruginosa; test: Antibacterial activity against Pseudomonas aeruginosa ATCC 27853 by broth microdilution method; summary of the method: as §1
[9] = test system: Enterococcus faecalis; test: Antibacterial activity against Enterococcus faecalis ATCC 19433 by broth microdilution method; summary of the method: as §1
[10] = test system: Staphylococcus aureus; test: Potency index, ratio of nitazoxanide MIC to test compound MIC for antibacterial activity against Staphylococcus aureus ATCC 6538
[11] = test system: Escherichia coli; test: Potency index, ratio of nitazoxanide MIC to test compound MIC for antibacterial activity against Escherichia coli ATCC 8739
[12] = test system: Klebsiella pneumoniae; test: Potency index, ratio of nitazoxanide MIC to test compound MIC for antibacterial activity against Klebsiella pneumoniae ATCC 10031

SMILES | MIC [1] [µM] | MIC [2] [µM] | MIC [3] [µM] | MIC [4] [µM] | MIC [5] [µg/mL] | Ratio [6] | Ratio [7] | MIC [8] [µM] | MIC [9] [µM] | Ratio [10] | Ratio [11] | Ratio [12]
O=C(Nc1ncc([N+](=O)[O-])s1)c1ccc(-n2cc(CN3CCN(c4ccccc4)CC3)nn2)cc1O | 505 (≈ 256 µg/mL) | 11.8 (≈ 6 µg/mL) | 253 (≈ 128 µg/mL) | 31.6 (≈ 16 µg/mL) | > 25 | >50 | 25 | 2.96 (≈ 1.5 µg/mL) | 1.97 (≈ 0.998 µg/mL) | – | – | –
O=C(Nc1ncc([N+](=O)[O-])s1)c1ccc(-n2cc(CSc3nc4ccccc4s3)nn2)cc1O | 3.9 (≈ 2 µg/mL) | 3.9 (≈ 2 µg/mL) | 23.4 (≈ 12 µg/mL) | 15.6 (≈ 8 µg/mL) | > 25 | – | – | 31.3 (≈ 16 µg/mL) | – | 25 | 20 | –
O=C(Nc1ncc([N+](=O)[O-])s1)c1ccccc1O [TIZOXANIDE] | 151 (≈ 40 µg/mL) | 181 (≈ 48 µg/mL) | 241 (≈ 64 µg/mL) | 11.3 (≈ 3 µg/mL) | – | – | – | 362 (≈ 96 µg/mL) | 136 (≈ 36 µg/mL) | – | – | –
CO[C@H]1/C=C/O[C@@]2(C)Oc3c(C)c(O)c4c(O)c(c(/C=N/N5CCN(C)CC5)c(O)c4c3C2=O)NC(=O)/C(C)=C\C=C\[C@H](C)[C@H](O)[C@@H](C)[C@@H](O)[C@@H](C)[C@H](OC(C)=O)[C@@H]1C [RIFAMPIN] | – | – | – | – | 0.1 (≈ 0.122 µM) | – | – | – | – | – | – | –
O=C(Nc1ncc([N+](=O)[O-])s1)c1ccc(-n2cc(CN3CCOCC3)nn2)cc1O | 6.95 (≈ 3 µg/mL) | 1190 (≈ 512 µg/mL) | 18.5 (≈ 8 µg/mL) | 9.27 (≈ 4 µg/mL) | > 25 | – | – | 148 (≈ 64 µg/mL) | – | 25 | – | –
COc1ccc2c(c1)C(=O)C(=O)N2Cc1cn(-c2ccc(C(=O)Nc3ncc([N+](=O)[O-])s3)c(O)c2)nn1 | 92 (≈ 48 µg/mL) | 15.3 (≈ 8 µg/mL) | 491 (≈ 256 µg/mL) | 9.58 (≈ 5 µg/mL) | > 25 | – | – | – | 184 (≈ 96 µg/mL) | – | – | –
O=C(Nc1ncc([N+](=O)[O-])s1)c1ccc(-n2cc(CN3CCCC3)nn2)cc1O | 3.61 (≈ 1.5 µg/mL) | 6.01 (≈ 2.5 µg/mL) | 12 (≈ 5 µg/mL) | 19.2 (≈ 8 µg/mL) | > 25 | >50 | – | 7.22 (≈ 3 µg/mL) | – | 25 | – | –
O=C(Nc1ncc([N+](=O)[O-])s1)c1ccc(-n2cc(CN3C(=O)C(=O)c4ccccc43)nn2)cc1O | 32.5 (≈ 16 µg/mL) | – | – | 130 (≈ 64 µg/mL) | > 25 | – | 25 | 16.3 (≈ 8 µg/mL) | 4.06 (≈ 2 µg/mL) | – | – | –
O=C(Nc1ncc([N+](=O)[O-])s1)c1ccc(-n2cc(CN3C(=O)C(=O)c4cc(F)ccc43)nn2)cc1O | 15.7 (≈ 8 µg/mL) | – | – | 3.92 (≈ 2 µg/mL) | > 25 | >50 | 25 | 7.85 (≈ 4 µg/mL) | 4.9 (≈ 2.5 µg/mL) | – | – | –
Cc1ccc2c(c1)C(=O)C(=O)N2Cc1cn(-c2ccc(C(=O)Nc3ncc([N+](=O)[O-])s3)c(O)c2)nn1 | 506 (≈ 256 µg/mL) | 1.48 (≈ 0.748 µg/mL) | 3.95 (≈ 2 µg/mL) | 2.96 (≈ 1.5 µg/mL) | > 25 | – | 25 | 7.91 (≈ 4 µg/mL) | 5.93 (≈ 3 µg/mL) | – | 20 | <=20
O=C(Nc1ncc([N+](=O)[O-])s1)c1ccc(-n2cc(CN3CCCCC3)nn2)cc1O | 9.31 (≈ 4 µg/mL) | 74.5 (≈ 32 µg/mL) | 1190 (≈ 512 µg/mL) | 1.74 (≈ 0.747 µg/mL) | > 25 | – | – | – | 27.9 (≈ 12 µg/mL) | – | – | –
O=C(O)c1cn(C2CC2)c2cc(N3CCNCC3)c(F)cc2c1=O [CIPROFLOXACIN] | 3.01 (≈ 0.997 µg/mL) | 0.3 (≈ 0.0994 µg/mL) | 9.05 (≈ 3 µg/mL) | 1.5 (≈ 0.497 µg/mL) | – | – | – | 4.53 (≈ 1.5 µg/mL) | 6.03 (≈ 2 µg/mL) | – | – | –
